The text below walks through data of article PMC6350648 (Drug Design, Development and Therapy, 2019).

Data set [1] concerns Enterococcus faecalis (NCTC12697). Nature of the data set: MIC/MBC broth-dilution assay. The class given is cell-based. Particulars: E. faecalis NCTC12697, MHB pH 7.4, 512 to 1 µM twofold, 1% DMSO. The gist of the method:
(§1)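 Broth dilution was run in Mueller Hinton Broth, pH 7.4, with peptide at final 512 to 1 µM in twofold steps. Peptide stocks were in DMSO, giving final 1% (v/v) DMSO, also used alone as vehicle control. Controls were culture without peptide for growth and fresh MHB as blank. Positive controls were 5 mg/L vancomycin (S. aureus, MRSA, E. faecalis) and 5 mg/L amphotericin B (C. albicans). Five independent experiments were run.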

The subject of another data set is MDA-MB-435S cells. Description: MTT assay. The class given is cell-based, human. Particulars: MB435s (MDA-MB-435S); peptides in serum-free medium. The gist of the method:
(§2)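 For MTT viability, MDA-MB-435S, U251MG, HCT116 and MCF-7 were grown in DMEM, and NCI-H157 and PC-3 in RPMI 1640. All media had 10% FBS and 1% penicillin–streptomycin. Peptides were diluted in serum-free medium. Untreated cells defined 100% viability, and LD50 was the median lethal dose. Values are the mean with standard error from five independent experiments.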
For orientation: Tetrazolium dyes change colour on reduction, which living cells bring about.

Data set [2] relates to MCF-7 cells. Description: MTT assay. The settings on record: peptides in serum-free medium. The class given is cell-based, human. The gist of the method: as §2
The subject of data set [3] is Staphylococcus aureus (NCTC10788). Description: MIC/MBC broth-dilution assay. The format is cell-based. The settings on record: S. aureus NCTC10788, MHB pH 7.4, 512 to 1 µM twofold, 1% DMSO. The gist of the method:
as §1

Data set [4] deals with Escherichia coli (NCTC10418). Description: MIC/MBC broth-dilution assay. The format is cell-based. Particulars: E. coli NCTC10418, MHB pH 7.4, 512 to 1 µM twofold, 1% DMSO. The gist of the method: as §1
For another data set, the system named is PC-3 cells. Nature of the data set: MTT assay. The format is cell-based, human. Particulars: peptides in serum-free medium. The gist of the method: as §2
Another data set relates to NCI-H157 cells. Nature of the data set: MTT assay. The class given is cell-based, human. The settings on record: peptides in serum-free medium. The gist of the method: as §2
The next data set has as its system horse erythrocytes. Description: Hemolysis assay. Particulars: peptides in PBS, 512 to 1 µM, 1% Triton-X100 = 100%. The class given is cell-based. The gist of the method: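 Horse erythrocytes were exposed to peptide in PBS at 512 to 1 µM. Erythrocytes in PBS defined 0% hemolysis and 1% (v/v) Triton X-100 defined 100%. HC50 (µM) was the concentration giving half-maximal hemolysis. Values are the mean with standard error from five independent experiments.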

Data set [5] deals with Candida albicans (NCYC1467). Nature of the data set: MIC/MBC broth-dilution assay. The class given is cell-based. The settings on record: C. albicans NCYC1467, MHB pH 7.4, 512 to 1 µM twofold, 1% DMSO. The gist of the method: as §1
The test system of a further data set is U251MG cells. Description: MTT assay. The format is cell-based, human. Particulars: peptides in serum-free medium. The gist of the method: as §2
The next data set concerns HCT116 cells. Nature of the data set: MTT assay. The format is cell-based, human. The settings on record: peptides in serum-free medium. The gist of the method:
as §2

In data set [6] the test system is selected human cancer cell lines. Description: MTT assay, all cancer cell lines examined. The format is cell-based. The settings on record: all six cancer cell lines. The gist of the method:
as §2

The test system of data set [7] is methicillin-resistant S. aureus (MRSA) (NCTC12493). Description: MIC/MBC broth-dilution assay. Particulars: MHB pH 7.4, 512 to 1 µM twofold, 1% DMSO. The format is cell-based, Staphylococcus aureus. The gist of the method: as §1
Data set [8] relates to MCF-7 cells. The format is cell-based, human. The settings on record: MCF-7, 10 µM peptide; 100% = 1% TritonX-100; five replicates.

No end group written: not given here.

Usually MIC stands for the lowest concentration that inhibits growth of the organism. A low value points to inhibition by little substance. On to FLSLIPKIISAISALIKHF-NH2 [PSPHa5], for which the MBC in data set [1] was 32 µM; in data set [3], 2 µM; in data set [4], above 512 µM; in data set [5] it was 128 µM; in data set [7], 128 µM. Also, the MIC in data set [1] is 16 µM; in data set [3], 2 µM; in data set [4], above 512 µM; in data set [5], 32 µM; in [7] it was 64 µM. In addition, the “LD50 of MTT assays” value in the data set with MDA-MB-435S cells was found to be 3.553 µM; in the data set with MCF-7 cells [2], 3.753 µM; with PC-3 cells, 4.256 µM; in the data set with NCI-H157 cells, 3.614 µM; with U251MG cells it was 4.059 µM; in the data set with HCT116 cells it was 4.421 µM. Moreover, the “HC50 of hemolysis on erythrocytes” value in the data set on horse erythrocytes stood at 1.074 µM. The “LD50 (MTT) for all the cell lines examined” value in [6] is below 5 µM.

On to FLSLIPKAISAISALANHF-NH2 [PSPHa2], for which the MBC in [1] came to 64 µM; in [3], 4 µM; in data set [4] it was 128 µM; in data set [5] it was 16 µM; in data set [7] it was 32 µM. Also, the minimal inhibitory concentration (MIC) was 64 µM in data set [1]; 4 µM in [3]; 64 µM in data set [4]; 8 µM in [5]; 16 µM in data set [7]. For the same substance, the “LD50 of MTT assays” value in the data set with MDA-MB-435S cells came out at 19.56 µM; in the data set with MCF-7 cells [2], 26.49 µM; in the data set on PC-3 cells, 35.11 µM; with NCI-H157 cells, 35.34 µM; in the data set with U251MG cells, 36.46 µM; in the data set on HCT116 cells, 37.4 µM. In addition, the “HC50 of hemolysis on erythrocytes” value in the data set on horse erythrocytes turned out to be 34.86 µM.

On to “FLSLIPAAISAVSALANHF-NH2 [PSPHa, Phylloseptin-PHa]”, for which the MBC in [1] was above 512 µM; in data set [3], 16 µM; in data set [4] it was above 512 µM; in data set [5] it was 32 µM; in data set [7], 128 µM. Also, the MIC is above 512 µM in data set [1]; 8 µM in [3]; above 512 µM in [4]; 32 µM in data set [5]; 64 µM in data set [7]. The “LD50 of MTT assays” value was 28.48 µM with MDA-MB-435S cells; 24.05 µM in the data set on MCF-7 cells [2]; 37.96 µM with PC-3 cells; 37.61 µM with NCI-H157 cells; 34.67 µM in the data set on U251MG cells; 36.64 µM in the data set with HCT116 cells. Also, the “HC50 of hemolysis on erythrocytes” value in the data set on horse erythrocytes came to 52.17 µM. In addition, the LDH release entry in the data set with MCF-7 cells [8] is “not as potent as PSPHa2–5”.

In the case of FLSLIPKAISAVSALANHF-NH2 [PSPHa1], the MBC amounted to 32 µM in data set [1]; 8 µM in data set [3]; 128 µM in data set [4]; 32 µM in data set [5]; 32 µM in data set [7]. The minimum inhibitory concentration (MIC) in [1] came out at 32 µM; in data set [3], 8 µM; in data set [4], 128 µM; in data set [5], 16 µM; in [7], 16 µM. For the same substance, the “LD50 of MTT assays” value was 32.41 µM in the data set with MDA-MB-435S cells; 45.69 µM in the data set with MCF-7 cells [2]; 32.89 µM in the data set with PC-3 cells; 41.73 µM in the data set with NCI-H157 cells; 33.65 µM in the data set on U251MG cells; 35.16 µM with HCT116 cells. The “HC50 of hemolysis on erythrocytes” value in the data set on horse erythrocytes was determined as 197.7 µM. The LDH release result in the data set with MCF-7 cells [8] is on record as “lowest degree of LDH release”.

On to FLSLIPKIISAISALINHF-NH2 [PSPHa4], for which the MBC in data set [1] was 64 µM; in [3], 2 µM; in data set [4] it was above 512 µM; in data set [5] it was 128 µM; in data set [7], 256 µM. Moreover, the MIC in data set [1] was 32 µM; in [3], 2 µM; in [4], above 512 µM; in [5] it was 32 µM; in data set [7] it was 128 µM. In addition, the “LD50 of MTT assays” value is 4.802 µM in the data set on MDA-MB-435S cells; 15.01 µM in the data set on MCF-7 cells [2]; 9.35 µM in the data set on PC-3 cells; 2.265 µM in the data set on NCI-H157 cells; 9.547 µM with U251MG cells; 6.779 µM in the data set on HCT116 cells. The “HC50 of hemolysis on erythrocytes” value with horse erythrocytes was 2.766 µM.

Turning to FLSLIPKAISAISALINHF-NH2 [PSPHa3], the MBC in [1] was 32 µM; in [3], 2 µM; in data set [4], above 512 µM; in data set [5], 4 µM; in data set [7], 32 µM. Besides, the minimum inhibitory concentration (MIC) is 32 µM in [1]; 2 µM in [3]; above 512 µM in data set [4]; 4 µM in [5]; 32 µM in [7]. For the same substance, the “LD50 of MTT assays” value turned out to be 3.994 µM in the data set on MDA-MB-435S cells; 10.48 µM with MCF-7 cells [2]; 9.164 µM in the data set with PC-3 cells; 2.865 µM in the data set on NCI-H157 cells; 10.85 µM in the data set with U251MG cells; 11.71 µM in the data set on HCT116 cells. Also, the “HC50 of hemolysis on erythrocytes” value with horse erythrocytes is 9.266 µM.
